TAAR1 agonist: agonists of human TAAR1. CHO RD-HGA16 TAAR1, Fluo-8 calcium fluorescence; vehicle wells 0%, saturating PEA agonist 100%. activation, % at 3 µM. 360,000 compounds, 0.99% hits;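 active = activation above the mean activation of all test compounds in the run plus 3 SD, cut at about 38% in these data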
Target sequence (Q96RJ0 whole entry, looked up): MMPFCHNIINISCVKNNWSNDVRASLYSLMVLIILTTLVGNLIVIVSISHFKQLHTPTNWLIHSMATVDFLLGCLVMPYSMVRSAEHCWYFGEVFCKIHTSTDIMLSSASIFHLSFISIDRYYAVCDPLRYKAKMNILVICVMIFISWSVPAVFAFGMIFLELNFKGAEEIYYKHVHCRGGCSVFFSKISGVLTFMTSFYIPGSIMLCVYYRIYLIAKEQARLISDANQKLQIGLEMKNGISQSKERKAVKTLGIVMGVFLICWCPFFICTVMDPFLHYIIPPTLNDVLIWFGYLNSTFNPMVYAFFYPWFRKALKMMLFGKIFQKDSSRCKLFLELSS
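Assay system: CHO-derived RD-HGA16 cells with stable Gα16 and human TAAR1; timing: 17-24 h seeding, 75 min 37 °C dye, 30 min RT; read-out: % activation from peak over basal fluorescence ratio, DMSO-to-PEA scaled; measured by: kinetic Fluo-8 calcium fluorescence; benchmarks: low control DMSO, high control PEA (EC100); doses: 3 µM single concentration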
MC4R antagonist: antagonists of human melanocortin 4 receptor (MC4R) | MC4R-expressing cells, MTII-stimulated cAMP, LANCE TR-FRET | inhibition, % at 6.5 µM | 360,000 compounds, 0.48% hits | AID 540295;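 active = inhibition above its plate's cutoff, the mean of tested wells on that plate plus 3 SD, cut at about 29% in these data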;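 note: 0% = Melanotan II alone and 100% = Melanotan II plus saturating MCL0020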
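System: U2OS cells stably expressing human melanocortin 4 receptor (MC4R). Reagent: Melanotan II challenge after compound preincubation. Doses: 6.5 µM. Times: 30-min compound, 1-h challenge, 1-h detection, room temperature. Measured by: TR-FRET with Eu-cAMP and labeled anti-cAMP, 671 nm. Replicates: singlicate.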
TAAR1 antagonist: human TAAR1 antagonism; CHO RD-HGA16 TAAR1, Fluo-8 calcium fluorescence, antagonist; Q96RJ0; inhibition, % at 3 µM; 360,000 compounds, 1.5% hits; AID 624466;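 active = inhibition above a per-plate cutoff, the mean inhibition of test compounds on that plate plus 3 SD, cut at about 49% in these data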;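 note: 0% = DMSO plus EC80 beta-PEA response and 100% = DMSO alone without agonist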
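System: CHO RD-HGA16 cells bearing hTAAR1. Reagent: EC80 β-phenethylamine stimulus. Schedule: seeding 17-24 h prior, 75-min 37 °C, 30-min RT dye loading. Signal: Fluo-8 intracellular calcium dye fluorescence, real-time kinetic reads. Read-out: % inhibition from peak post-agonist over basal fluorescence ratio. Benchmarks: vehicle wells and EC80 agonist wells. Replicates: n of 1.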
MC4R ag barr: human MC4R agonism via beta-arrestin; P32245; 360,000 compounds, 0.98% hits; activation, % at 8.9 µM; U2OS MC4R beta-arrestin complementation, luminescence; percent of melanotan II response, DMSO zero; AID 540308;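 active = activation above a per-plate cutoff, the mean activation of sample wells on that plate plus 3 SD, cut at about 8% in these data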
Beta2AR agonist: agonists of human beta-2 adrenergic receptor inducing internalization; response, % (test concentration not listed); P07550; AID 504454; Am2.2-beta2AR cells, FAP receptor internalization, flow cytometry; 340,000 compounds, 0.43% hits;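 active = response above a set limit, near 3 SD of response in nonfluorescent compounds, cut at about 42% in these data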
Target sequence (P07550 whole entry, looked up): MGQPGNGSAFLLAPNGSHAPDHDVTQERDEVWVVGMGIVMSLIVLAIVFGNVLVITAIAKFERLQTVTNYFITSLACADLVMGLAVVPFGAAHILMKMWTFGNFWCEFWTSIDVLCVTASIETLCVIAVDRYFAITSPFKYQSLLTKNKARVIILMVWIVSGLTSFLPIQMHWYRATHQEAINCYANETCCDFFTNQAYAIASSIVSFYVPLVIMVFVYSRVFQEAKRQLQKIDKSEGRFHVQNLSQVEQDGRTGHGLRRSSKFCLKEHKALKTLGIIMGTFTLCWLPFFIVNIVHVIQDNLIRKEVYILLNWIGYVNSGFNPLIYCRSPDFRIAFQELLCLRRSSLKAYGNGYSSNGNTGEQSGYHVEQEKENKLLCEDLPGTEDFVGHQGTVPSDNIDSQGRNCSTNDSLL
HTR2A ag: activates the mouse 5-HT2A serotonin receptor; activation, % at 7.6 µM; CHO-K1 mHTR2A beta-arrestin complementation, luminescence; percent of 30 µM serotonin response; P35363; 360,000 compounds, 0.66% hits; AID 624169;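 active = activation above a run cutoff, the mean activation of all tested compounds plus 3 SD, cut at about 14% in these data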;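 note: 0% = plate median of compound wells and 100% = 30 µM serotonin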
Beta2AR ag CP1: activates human beta-2 adrenergic receptor | shares compounds with Beta2AR agonist | Am2.2-beta2AR cells, FAP surface receptor, flow cytometry; active compounds read low | percent response (surface receptor), % at 10 µM | 1,100 compounds, 25% hits;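 active = surface receptor percent response at or below 58%, roughly 3 SD from nonfluorescent compounds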
B2AR FAP counter: counter-screen for beta-2AR agonists: fluorescence in Am2.2 cells; calls only at 10 µM; FAP fluorogen flow cytometry, fluorescence counterscreen; active compounds read low; 1,100 tested, under 10 active; shares compounds with Beta2AR agonist;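 active = percent response below a set limit in fluorescence channel 1 and below 50% in channel 8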
* = called active by the depositor; i = inactive; . = not tested or not shown. Hits are enriched below; roughly 4.3% of the tested compounds scored in any of these assays.

SMILES	TAAR1 agonist	MC4R antagonist	TAAR1 antagonist	MC4R ag barr	Beta2AR agonist	HTR2A ag	Beta2AR ag CP1	B2AR FAP counter
OC(CNCc1cccc(Br)c1)c1ccccc1 (configuration not stated)	10.2	1.9	-3.3	-1.0	-2.1	-2.7	119.8	i
CCS(=O)(=O)CCn1c([N+](=O)[O-])cnc1C	-0.2	7.9	-4.9	0.3	2.4	-0.2	101.9	i
COc1ccccc1/C=C/c1onc(C)c1S(=O)(=O)N1CCC(C(=O)NC(C)C)CC1	9.8	-1.5	-29.1	-1.5	44.0*	-8.0	97.2	i
CN(C)CCCN(C(=O)CCc1ccccc1)c1nc2ccc(Br)cc2s1	17.3	1.4	34.8	9.5*	43.6*	-8.1	119.9	i
COc1cc(C(=O)N2CCN(S(=O)(=O)c3ccc(C)cc3)CC2)ccc1OCC(=O)N1CCOCC1	1.4	2.3	3.6	-2.1	-1.9	0.0	.	.
CC(SCC(=O)Nc1ccc(F)cc1)c1nc2ccccc2c(=O)[nH]1 (configuration not stated)	4.5	1.2	-33.9	-0.9	2.7	4.4	.	.
COc1ccc(NC(=O)CSCC(=O)Nc2ccccc2C(=O)N2CCCCC2)cc1	4.4	1.0	-14.6	-2.2	-3.8	-3.1	.	.
Cc1onc(-c2ccccc2)c1C(=O)N1CCN(Cc2ccccc2)CC1	1.7	2.3	-10.8	-3.1	2.6	-0.3	.	.
Cc1ccc(C)c(NC(=S)c2ccccn2)c1	-2.8	-5.2	-4.0	-0.6	-1.6	5.8	114.0	i
C[C@@H]1COc2cc(N3CCOCC3)ccc2S(=O)(=O)N1	1.6	.	-19.1	.	.	.	.	.
CCOC(=O)N1CCN(c2ccc(Cl)c(Cl)c2)CC1	0.7	-2.6	11.2	2.1	0.3	2.7	.	.
C#CCN1C=C(C(=O)OCC)C(C)N(Cc2ccccc2I)S1(=O)=O (configuration not stated)	4.2	-1.7	13.1	-2.9	-5.8	0.1	.	.
Cc1ccc(C(=O)c2ccccc2C(=O)OCC(=O)N2CCCC2)cc1	-1.1	-0.5	-9.1	-1.2	0.9	3.2	106.9	i
Cc1nc(N2CCN(c3ccccn3)CC2)c2c(C)c(C(=O)Nc3ccccc3F)sc2n1	4.4	3.9	-1.0	0.0	15.2	6.0	.	.
CON(C)C(=O)[C@H]1C[C@@H]2[C@H](C[C@@H](c3ccccc3)[C@H]1C)N(c1ccc(F)cc1)C(=O)N2CCCOc1ccccc1	0.2	.	2.6	.	.	.	.	.
COC(=O)c1ccc(CNC(=O)c2cc(COc3cncc(Cl)c3)on2)cc1	4.7	8.9	-14.2	-2.1	-2.4	1.3	115.1	i
COc1cc(NC(=O)COc2ccccc2[N+](=O)[O-])ccc1NC(=O)c1ccco1	9.0	2.1	-1.9	-3.8	-1.4	4.1	.	.
CC(C)c1nc2oc3c(NCCO)ncnc3c2c2c1COC(C)(C)C2	7.3	0.6	-9.3	-2.5	4.8	-2.6	113.7	i
COc1cc(C(=S)N2CCCCC2)ccc1OCC(=O)Nc1ccccc1Cl	1.3	11.8	10.2	-0.1	0.7	3.1	.	.
C=CS(=O)(=O)N[C@@H](CSSC[C@H](NS(=O)(=O)C=C)C(=O)OC)C(=O)OC	0.9	.	-10.8	.	.	.	.	.
COC(=O)c1ccc(NC(=O)COc2ccc(S(=O)(=O)N3CCCCC3)cc2)cc1	5.2	0.1	24.4	0.4	87.0*	0.4	9.0*	i
CCOC(=O)COc1cccc2c(=O)n(CC(=O)NCCc3ccccc3)ccc12	-0.2	13.6	-20.9	-0.1	43.7*	-1.1	84.9	i
COc1ccc(C2/C=C\CN(C(=O)c3ccccc3)CC(=O)N2Cc2ccc(F)cc2)cc1 (configuration not stated)	11.2	2.3	25.7	-2.1	-8.5	11.0	78.2	i
O=[N+]([O-])c1cnc(Sc2ccncn2)s1	3.4	35.3*	-19.8	-4.0	91.8*	-1.1	15.8*	i
CCOc1ccc2nc(SCCNS(=O)(=O)c3ccccc3)sc2c1	7.4	-1.1	60.1*	4.6	60.5*	-2.0	102.2	i
SMILES	TAAR1 agonist	MC4R antagonist	TAAR1 antagonist	MC4R ag barr	Beta2AR agonist	HTR2A ag	Beta2AR ag CP1	B2AR FAP counter
CCCCN1CC(COC)Oc2cccc(F)c2S1(=O)=O (configuration not stated)	1.9	0.6	-1.5	2.6	-6.2	1.7	.	.
COC(=O)CSc1nc(N)c(C#N)c(-c2ccc(O)cc2)c1C#N	3.0	-33.5	24.0	-2.4	67.2*	2.2	76.0	i
CC(/C=C/c1ccccc1)=N\NC(N)=S	-0.3	-4.8	-13.0	-0.5	-5.6	0.9	90.7	i
COc1ccc(OC2(C)CCN(Cc3ccc(-c4ccccc4)o3)C2)cc1 (configuration not stated)	1.7	0.0	-0.8	2.8	.	-7.9	.	.
COc1ccccc1/C=C1\SC(=S)N(CCC(=O)NNC(=O)c2ccccc2OC)C1=O	-0.7	3.3	4.7	-1.8	-0.2	6.5	.	.
Cc1ccc(-c2cc(C(=O)OCC(=O)NC3CC3)c3ccccc3n2)cc1	1.9	1.9	14.4	-1.6	-5.5	-0.6	.	.
O=C(C1=C(O)C(=O)N(Cc2ccco2)C1c1cccnc1)c1cc2ccccc2o1 (configuration not stated)	4.3	15.6	-17.4	-0.8	5.2	7.1	.	.
COc1cccc(CNC(=O)[C@H]2CCCN2C(=O)[C@H]2CCCN2C(=O)c2c(F)cccc2F)c1	0.4	.	0.0	.	.	.	.	.
Cc1cc(S(=O)(=O)N2CCCC2)ccc1OCC(=O)Nc1ccc(C(N)=O)cc1	2.4	7.0	7.3	-1.5	1.5	-1.7	113.2	i
COc1ccc(-c2cscc2N)cc1	0.2	.	-11.7	.	.	.	.	.
O=[N+]([O-])c1cnc(Sc2ccncn2)c([N+](=O)[O-])c1	9.8	14.5	4.9	-0.5	.	-2.4	.	.
Cc1cccc(C)c1NC(=O)Cn1nnc(-c2ccc(N3CCOCC3)cc2)n1	14.6	2.8	15.5	6.3	-9.7	2.3	102.8	i
O=[N+]([O-])c1cccc(-c2nc(-c3ccccc3)c(-c3cccs3)[nH]2)c1	5.4	7.1	57.9*	-0.4	50.5*	-3.9	110.7	i
CC(C)C[C@H]1COc2cc(NCCO)ccc2S(=O)(=O)N1	1.4	.	1.0	.	.	.	.	.
